Source: PubChem BioAssay
CRFR2-BP ag – agonists of human CRF-binding protein/CRF-R2 receptor complex; hit rate 0.46% among 350,000; activation, % at 13.2 µM; HEK293 CRF-R2/CRF-BP, calcium dye fluorescence (FLIPR); percent of saturating CRF peptide response;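 active = activation of at least 50%, plus an integration ratio under a set limit after plate pattern correction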
OXTR agonist – human OXTR agonism; P30559; CHO-OTR cells, Fluo-8 calcium fluorescence; normalized: DMSO 0%, oxytocin 100%; activation, % at 3 µM; hit rate 0.32% among 320,000; AID 2435;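 active = activation above the mean of all tested compounds plus 3 SD, cutoff set per screening run, cut at about 20% in these data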;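 also: peak over basal fluorescence ratio from a 100 s FLIPR kinetic read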
Target sequence (P30559 whole entry, looked up): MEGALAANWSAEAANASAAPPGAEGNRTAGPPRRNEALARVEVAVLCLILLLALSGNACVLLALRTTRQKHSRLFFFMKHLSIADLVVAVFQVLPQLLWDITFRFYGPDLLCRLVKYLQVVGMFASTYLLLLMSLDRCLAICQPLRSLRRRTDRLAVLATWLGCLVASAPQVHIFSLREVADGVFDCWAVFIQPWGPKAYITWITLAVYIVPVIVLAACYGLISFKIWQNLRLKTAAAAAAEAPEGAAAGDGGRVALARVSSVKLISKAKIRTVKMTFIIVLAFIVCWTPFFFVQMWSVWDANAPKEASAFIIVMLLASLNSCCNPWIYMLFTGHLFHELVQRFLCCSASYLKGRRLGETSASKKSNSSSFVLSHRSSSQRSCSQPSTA
TRPML3 ag – activates the human TRPML3 channel; AID 1448; hit rate 0.29% among 220,000; HEK293 TRPML3-YFP, Fluo-8 calcium fluorescence; 100% = the carbachol control signal; activation, % at 3 µM;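 active = activation above its plate's cutoff, the mean activation of the plate's test wells plus 3 SD, cut at about 12% in these data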
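Test system – HEK293 line with stable expression of human TRPML3-YFP channel · Control set – carbachol 87 µM final as high control (100%), DMSO as low control (0%) · Signal – Fluo-8 calcium dye fluorescence, ex 470-495, em 515-575 nm · Incubation – 1-h 37 °C dye load, 5-s basal, 120-s post-compound reads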
OXTR potentiator – human OXTR potentiation. P30559. CHO-OTR cells, Fluo-8 calcium fluorescence, potentiator mode; 0% = oxytocin EC15, 100% = EC100. activation, % at 3 µM. hit rate 0.061% among 320,000;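 active = activation above that plate's cutoff, the mean activation of tested compounds plus 3 SD, cut at about 6.6% in these data, passing the limit was not always enough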
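Assay system: CHO cell line stably expressing human OTR. Reagent: EC15 oxytocin agonist. Dosing: single dose, 3.0 µM nominal final compound concentration. Timing: compound 6 min at room temperature before oxytocin, 100 s read. Signal: kinetic Fluo-8 calcium fluorescence. Controls: oxytocin EC15 low and EC100 high.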
zfTRPN1 agonist – zebrafish TRPN1 (NompC) channel agonism. hit rate 0.18% among 220,000. activation, % at 3 µM. HEK293 zebrafish TRPN1-YFP, Fluo-8 calcium fluorescence; 100% = response to 87 µM carbachol;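 active = activation above its plate's cutoff, the mean activation of test wells on that plate plus 3 SD, cut at about 19% in these data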
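System: zebrafish TRPN1-YFP in HEK293 cells / Dosing: 3 µM single point / Timing: dye loading 1 h at 37 °C, then 30 min room temperature / Signal: Fluo-8 calcium fluorescence, excitation 470-495 nm, emission 515-575 nm / Read-out basis: percent activation from peak over basal fluorescence ratio, control-normalized / Control set: high carbachol 87 µM, low DMSO alone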
V1R ag counter – V1a receptor agonism, counter-screen for OXTR agonists. CHO-V1R cells, Fluo-8 calcium fluorescence, agonist mode; 0% DMSO, 100% 3 nM vasopressin. hit rate 0.25% among 320,000. activation, % at 3 µM. P37288;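 active = activation above the mean activation of all tested compounds plus 3 SD, per screening run, cut at about 20% in these data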;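 also: signal is peak over basal fluorescence ratio across a 100 second FLIPR read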
OXTR ag confirm – human OXTR agonism, confirmation; hit rate 20% among 390; AID 434963; CHO-OTR cells, Fluo-8 calcium fluorescence, agonist; activation, % at 3 µM; shares compounds with OXTR agonist;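 active = mean activation above about 20% derived from the earlier single-dose screen, limit read from the data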;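 also: peak over minimum fluorescence ratio per well during a 100 second FLIPR read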
V1aR counter 3x – activates V1a receptor in oxytocin agonist counter-screen. shares compounds with OXTR agonist. CHO-V1R cells, Fluo-8 calcium fluorescence. activation, % at 3 µM. hit rate 10% among 390. AID 434991;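 active = mean activation over triplicate exceeds the hit threshold set in the earlier primary screen, cut at about 20% in these data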;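 also: peak over basal fluorescence ratio within a 100 second read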
OXTR pot confirm – human OXTR potentiation, confirmation; shares compounds with OXTR potentiator; CHO-OTR cells, Fluo-8 calcium fluorescence; scaled from low-dose to maximal oxytocin; activation, % at 3 µM; 180 tested, under 10 active; AID 434985;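 active = mean percent activation over triplicates above a cutoff set from solvent-only control plates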;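 also: compounds tested in the presence of an EC15 dose of oxytocin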
V1R ag confirm – human V1a receptor agonism, confirmation. shares compounds with V1R ag counter. CHO-V1R cells, Fluo-8 calcium fluorescence, agonist. activation, % at 3 µM. hit rate 20% among 180;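 active = average activation exceeds primary screen hit cutoff, cut at about 21% in these data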;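 also: peak over basal fluorescence ratio during a 100 s FLIPR read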
OXTR ag counter – OXTR agonism, counter-screen for V1R agonists. CHO-OTR cells, Fluo-8 calcium fluorescence, agonist. activation, % at 3 µM. shares compounds with V1R ag counter. hit rate 10% among 180. AID 434969;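 active = mean activation over three repeats above the cutoff from the earlier oxytocin receptor agonist screen, cut at about 20% in these data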;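 also: peak over minimum fluorescence ratio within a 100 second FLIPR read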
Hits are given with their value; n = inactive; x = no result shown. Most compounds without a hit are left out; they make up all but 0.83% or so of the library.

SMILES | CRFR2-BP ag | OXTR agonist | TRPML3 ag | OXTR potentiator | zfTRPN1 agonist | V1R ag counter | OXTR ag confirm | V1aR counter 3x | others
CCOc1cc2c(cc1OCC)-n1cccc1C(c1cc(C)c(OC)cc1C)NC2 (configuration not stated) | n | n | x | n | x | 29.1 | x | x | V1R ag confirm=n;OXTR ag counter=n
CC(C)S(=O)(=O)N1Cc2ccccc2-n2nncc2C1 | n | x | x | x | x | x | x | x
COc1cccc(NC(=O)[C@@H](NC(=O)N2C[C@H]3C[C@@H](C2)c2cccc(=O)n2C3)C(C)C)c1 | n | n | x | 11.2 | x | n | x | x | OXTR pot confirm=n
CN1CCN(c2ccc([N+](=O)[O-])c(SCCO)c2)CC1 | n | n | n | 11.9 | n | n | x | x | OXTR pot confirm=n
Cc1ccc2c(c1)C1CN(C)CCC1N2C(=O)Nc1cccc(Cl)c1 (configuration not stated) | n | 30.2 | n | n | n | n | n | n
CCCCNC(C)Cc1ccccc1 (configuration not stated) | n | n | x | n | x | n | x | x
Cc1[nH]c2ccc(OC(F)(F)F)cc2c1CCNCc1cccc([N+](=O)[O-])c1 | n | 19.7 | x | n | x | n | n | n
CCC(c1ccc(C)cc1)N1C(=O)C2C3CCC(O3)C2C1=O (configuration not stated) | n | n | x | n | x | n | x | x
CC(CC(C)(C)N1CC1)=NO | n | x | x | x | x | x | x | x
COc1ccc(CC(C)NCCC(c2ccccc2)c2ccccc2)cc1 (configuration not stated) | n | 21.0 | x | n | x | n | n | n
CN1CCN(c2ccc([N+](=O)[O-])c(N)c2)CC1 | n | n | n | n | n | n | x | x
O=C(CCCc1ccccc1)NCCc1cnc[nH]1 | n | n | x | n | x | n | x | x
